Assay results published in ChEMBL document CHEMBL1126293, “Substrate specificity of isopenicillin N synthase” (J Med Chem, 1992).

Assays:
[1] = biological target: T1, Isopenicillin N synthase (Penicillium chrysogenum) (UniProt P08703); test: Anti-micrococcus luteus activity was tested for inhibition of isopenicillin N synthetase.; settings: Penicillium chrysogenum (Penicillium notatum)
T1 sequence (whole entry): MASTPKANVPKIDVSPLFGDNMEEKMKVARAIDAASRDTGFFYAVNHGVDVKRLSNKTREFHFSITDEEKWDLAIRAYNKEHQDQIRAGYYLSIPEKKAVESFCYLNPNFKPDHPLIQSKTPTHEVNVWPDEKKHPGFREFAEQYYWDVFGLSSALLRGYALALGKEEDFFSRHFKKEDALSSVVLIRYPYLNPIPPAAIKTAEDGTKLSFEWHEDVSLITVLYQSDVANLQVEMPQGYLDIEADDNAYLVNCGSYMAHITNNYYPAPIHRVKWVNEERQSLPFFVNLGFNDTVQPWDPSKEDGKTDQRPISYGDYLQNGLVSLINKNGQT
Summary of the method: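 Peptide added at a known amount to a standard IPNS reaction mixture with ACV as substrate before starting the reaction with enzyme. Applied to peptides not converted to an anti-M. luteus product. Percent inhibition derived from the ratio of reaction rates with and without the peptide.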

[2] = Antibiotic activity against Micrococcus luteus (ATCC 9341 strain); format: functional
Summary of the method: (§1)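 Peptides at 0.3 mM incubated with purified IPNS in Tris-HCl pH 8.0 containing KCl, MgSO4, FeSO4, ascorbate and DTT, at 25 °C for 2–20 min in quadruplicate, then stopped with ethanol. Samples with and without penicillinase went into wells on M. luteus ATCC 9341 lawns, incubated overnight at 37 °C, and inhibition zones were read. Peptides giving no product were retested for 1 h at 3 mM.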

[3] = biological target: T2, Regulatory protein BlaR1 (Bacillus licheniformis) (UniProt P12287); test: Beta-lactamase induction in Bacillus licheniformis
T2 sequence (whole entry): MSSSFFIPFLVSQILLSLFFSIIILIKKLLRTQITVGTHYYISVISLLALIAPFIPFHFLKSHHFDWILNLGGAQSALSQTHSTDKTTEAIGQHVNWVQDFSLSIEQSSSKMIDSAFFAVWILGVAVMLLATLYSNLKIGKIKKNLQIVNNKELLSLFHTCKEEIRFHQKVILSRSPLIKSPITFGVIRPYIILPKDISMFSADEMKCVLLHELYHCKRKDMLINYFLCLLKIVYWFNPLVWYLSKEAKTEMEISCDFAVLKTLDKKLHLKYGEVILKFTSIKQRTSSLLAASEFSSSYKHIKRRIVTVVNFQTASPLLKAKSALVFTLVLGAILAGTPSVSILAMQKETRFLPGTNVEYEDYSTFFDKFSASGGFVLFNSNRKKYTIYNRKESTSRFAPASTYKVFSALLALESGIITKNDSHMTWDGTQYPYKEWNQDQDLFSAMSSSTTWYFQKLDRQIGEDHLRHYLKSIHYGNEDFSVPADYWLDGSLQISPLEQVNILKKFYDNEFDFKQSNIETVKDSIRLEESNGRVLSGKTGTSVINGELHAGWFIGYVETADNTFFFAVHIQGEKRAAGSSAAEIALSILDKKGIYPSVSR
Summary of the method: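 Ethanol-stopped IPNS reactions (peptide 0.3 mM, 25 °C) were mixed 1:1 with log-phase B. licheniformis ATCC 14580 diluted to 30 Klett units and incubated for 2 h at 30 °C. Tylosin was added, then after 15 min nitrocefin, with A492 read over 30 min. β-Lactam was quantified by β-lactamase synthesis relative to penicillin G.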

Micrococcus luteus = test: In vitro antibiotic activity against Micrococcus luteus(ATCC 9341 stain).; format: functional, organism-based; summary of the method: as §1

Compound: CC(C)[C@@H](NC(=O)[C@H](C)NC(=O)CCC[C@H](N)C(=O)O)C(=O)O
- Activity [1]: No activity
- Antibiotic activity [2]: No activity
- Beta-lactamase induction [3]: +

Compound: CC(C)[C@H](NC(=O)CCC[C@H](N)C(=O)O)C(=O)N[C@@H](C(=O)O)C(C)C
- Antibiotic activity [2]: No activity

Compound: CC(C)[C@@H](NC(=O)[C@H](CCS)NC(=O)CCC[C@H](N)C(=O)O)C(=O)O
- Antibiotic activity [2]: No activity

Compound: CC(C)[C@@H](NC(=O)[C@H](CS)NC(=O)CCC[C@H](N)C(=O)O)C(=O)O
- Activity [1]: No activity
- Beta-lactamase induction [3]: +

Compound: CC(C)[C@@H](NC(=O)[C@H](CS)NC(=O)Cc1ccccc1CN)C(=O)O
- Antibiotic activity (Micrococcus luteus): Yes

Compound: CC(C)[C@@H](NC(=O)[C@H](Cc1c[nH]cn1)NC(=O)CCC[C@H](N)C(=O)O)C(=O)O
- Antibiotic activity [2]: No activity

Compound: C[S+]([O-])C[C@@H](NC(=O)C(CSSCC(NC(=O)CCC[C@H](N)C(=O)O)C(=O)N[C@H](C[S+](C)[O-])C(=O)O)NC(=O)CCC[C@H](N)C(=O)O)C(=O)O (stereo partly specified)
- Antibiotic activity [2]: No activity

Compound: CC(C)[C@@H](NC(=O)[C@H](CSSC[C@H](NC(=O)CCc1cccc(O)c1)C(=O)N[C@@H](C(=O)O)C(C)C)NC(=O)CCc1cccc(O)c1)C(=O)O
- Activity [1]: No activity
- Antibiotic activity (Micrococcus luteus): Yes

Compound: N[C@@H](CCCC(=O)NC(CSSCC(NC(=O)CCC[C@H](N)C(=O)O)C(=O)N[C@H](Cc1cccs1)C(=O)O)C(=O)N[C@H](Cc1cccs1)C(=O)O)C(=O)O (stereo partly specified)
- Antibiotic activity [2]: No activity

Compound: COC(=O)CCCCC(=O)N[C@@H](CSSC[C@H](NC(=O)CCCCC(=O)OC)C(=O)N[C@@H](C(=O)O)C(C)C)C(=O)N[C@@H](C(=O)O)C(C)C
- Antibiotic activity (Micrococcus luteus): Yes

Compound: N[C@@H](CCCC(=O)NC(CSSCC(NC(=O)CCC[C@H](N)C(=O)O)C(=O)N[C@H](CC(=O)O)C(=O)O)C(=O)N[C@H](CC(=O)O)C(=O)O)C(=O)O (stereo partly specified)
- Antibiotic activity [2]: No activity

Compound: N[C@@H](CCCC(=O)NC(CSSCC(NC(=O)CCC[C@H](N)C(=O)O)C(=O)N[C@H](CC1CNc2ccccc21)C(=O)O)C(=O)N[C@H](CC1CNc2ccccc21)C(=O)O)C(=O)O (stereo partly specified)
- Antibiotic activity [2]: No activity

Compound: CC(C)[C@@H](NC(=O)[C@H](CSSC[C@H](NC(=O)C(N)c1cccc(C(=O)O)c1)C(=O)N[C@@H](C(=O)O)C(C)C)NC(=O)C(N)c1cccc(C(=O)O)c1)C(=O)O (stereo partly specified)
- Activity [1]: No activity
- Antibiotic activity [2]: No activity
- Beta-lactamase induction [3]: +

Compound: CC(C)[C@@H](NC(=O)[C@H](CSSC[C@H](NC(=O)COc1ccccc1)C(=O)N[C@@H](C(=O)O)C(C)C)NC(=O)COc1ccccc1)C(=O)O
- Antibiotic activity (Micrococcus luteus): Yes

Compound: C=C(NC(=O)CCC[C@H](N)C(=O)O)C(=O)N[C@H](COCc1ccccc1)C(=O)O
- Activity [1]: No activity
- Antibiotic activity [2]: No activity

Compound: N[C@@H](CCCC(=O)NC(CSSCC(NC(=O)CCC[C@H](N)C(=O)O)C(=O)N[C@@H](C(=O)O)C1CCCCC1)C(=O)N[C@@H](C(=O)O)C1CCCCC1)C(=O)O (stereo partly specified)
- Activity [1]: No activity
- Antibiotic activity [2]: No activity

Compound: CSC[C@@H](NC(=O)C(CSSCC(NC(=O)CCC[C@H](N)C(=O)O)C(=O)N[C@H](CSC)C(=O)O)NC(=O)CCC[C@H](N)C(=O)O)C(=O)O (stereo partly specified)
- Antibiotic activity [2]: No activity

Compound: CC(C)C(NC(=O)C(CS)NC(=O)CCC[C@H](N)C(=O)O)S(=O)(=O)O (stereo partly specified)
- Antibiotic activity [2]: No activity

Compound: CS(=O)(=O)C[C@@H](NC(=O)C(CSSCC(NC(=O)CCC[C@H](N)C(=O)O)C(=O)N[C@H](CS(C)(=O)=O)C(=O)O)NC(=O)CCC[C@H](N)C(=O)O)C(=O)O (stereo partly specified)
- Antibiotic activity [2]: No activity

Compound: N[C@@H](CCCC(=O)NC(CSSCC(NC(=O)CCC[C@H](N)C(=O)O)C(=O)N[C@H](Cc1ccccc1)C(=O)O)C(=O)N[C@H](Cc1ccccc1)C(=O)O)C(=O)O (stereo partly specified)
- Antibiotic activity [2]: No activity

Compound: COCC(COC)[C@H](NC(=O)C(CSSCC(NC(=O)CCC[C@H](N)C(=O)O)C(=O)N[C@H](C(=O)O)C(COC)COC)NC(=O)CCC[C@H](N)C(=O)O)C(=O)O (stereo partly specified)
- Activity [1]: No activity
- Antibiotic activity [2]: No activity

Compound: CC(C)[C@@H](NC(=O)[C@H](CS)NC(=O)CC[C@H](N)C(=O)O)C(=O)O
- Activity [1]: No activity
- Antibiotic activity [2]: No activity

Compound: CC(C)[C@@H](NC(=O)[C@H](CSSC[C@H](NC(=O)c1cccc(CC(=O)O)c1)C(=O)N[C@@H](C(=O)O)C(C)C)NC(=O)c1cccc(CC(=O)O)c1)C(=O)O
- Activity [1]: No activity
- Antibiotic activity [2]: No activity

Compound: N[C@@H](CCCC(=O)NC(CSSCC(NC(=O)CCC[C@H](N)C(=O)O)C(=O)N[C@@H](Cc1cccs1)C(=O)O)C(=O)N[C@@H](Cc1cccs1)C(=O)O)C(=O)O (stereo partly specified)
- Antibiotic activity [2]: No activity

Compound: CC(NC(=O)CCC[C@H](N)C(=O)O)C(=O)N[C@@H](C(=O)O)C(C)(C)S (stereo partly specified)
- Activity [1]: No activity

Compound: N[C@@H](CCCC(=O)NC(CSSCC(NC(=O)CCC[C@H](N)C(=O)O)C(=O)NC(Cc1cccs1)C(=O)O)C(=O)NC(Cc1cccs1)C(=O)O)C(=O)O (stereo partly specified)
- Antibiotic activity [2]: No activity

Compound: CC(C)[C@@H](NC(=O)[C@H](CSSC[C@H](NC(=O)CCCCC(=O)O)C(=O)N[C@@H](C(=O)O)C(C)C)NC(=O)CCCCC(=O)O)C(=O)O
- Antibiotic activity (Micrococcus luteus): Yes

Compound: CC(Cl)[C@@H](NC(=O)C(CSSCC(NC(=O)CCC[C@H](N)C(=O)O)C(=O)N[C@@H](C(=O)O)C(C)Cl)NC(=O)CCC[C@H](N)C(=O)O)C(=O)O (stereo partly specified)
- Activity [1]: No activity
- Antibiotic activity [2]: No activity

Compound: CC(C)[C@@H](NC(=O)[C@H](CSSC[C@H](NC(=O)Cc1cccc(C(=O)O)c1)C(=O)N[C@@H](C(=O)O)C(C)C)NC(=O)Cc1cccc(C(=O)O)c1)C(=O)O
- Antibiotic activity (Micrococcus luteus): Yes

Compound: N[C@@H](CCCC(=O)NC(CSSCC(NC(=O)CCC[C@H](N)C(=O)O)C(=O)N[C@H](CO)C(=O)O)C(=O)N[C@H](CO)C(=O)O)C(=O)O (stereo partly specified)
- Antibiotic activity (Micrococcus luteus): Yes

Compound: N[C@@H](CCCC(=O)NC(CSSCC(NC(=O)CCC[C@H](N)C(=O)O)C(=O)N[C@H](COCc1ccccc1)C(=O)O)C(=O)N[C@H](COCc1ccccc1)C(=O)O)C(=O)O (stereo partly specified)
- Activity [1]: No activity
- Antibiotic activity [2]: No activity

Compound: N[C@@H](CCCC(=O)NC(CSSCC(NC(=O)CCC[C@H](N)C(=O)O)C(=O)NC1(C(=O)O)CCCC1)C(=O)NC1(C(=O)O)CCCC1)C(=O)O (stereo partly specified)
- Activity [1]: No activity
- Antibiotic activity [2]: No activity

Compound: CC(C)[C@@H](NC(=O)[C@H](CS)NC(=O)[C@@H](N)CCC(=O)O)C(=O)O
- Activity [1]: No activity
- Antibiotic activity [2]: No activity

Compound: CC(C)[C@@H](NC(=O)[C@H](CSSC[C@H](NC(=O)Cc1ccccc1)C(=O)N[C@@H](C(=O)O)C(C)C)NC(=O)Cc1ccccc1)C(=O)O
- Antibiotic activity (Micrococcus luteus): Yes

Compound: CC(C)[C@@H](NC(=O)[C@@H]1CSC(C)(C)N1C(=O)CCC[C@H](N)C(=O)O)C(=O)O
- Activity [1]: No activity
- Antibiotic activity [2]: No activity

Compound: C=CC[C@H](NC(=O)CCC[C@H](N)C(=O)O)C(=O)N[C@@H](C(=O)O)C(C)C
- Activity [1]: No activity
- Antibiotic activity [2]: No activity

Compound: CC(C)=C(NC(=O)C(CS)NC(=O)CCC[C@H](N)C(=O)O)C(=O)O (stereo partly specified)
- Antibiotic activity [2]: No activity

Compound: NC(=O)C[C@@H](NC(=O)C(CSSCC(NC(=O)CCC[C@H](N)C(=O)O)C(=O)N[C@H](CC(N)=O)C(=O)O)NC(=O)CCC[C@H](N)C(=O)O)C(=O)O (stereo partly specified)
- Antibiotic activity [2]: No activity

Compound: CC(C)[C@@H](NC(=O)[C@H](CSSC[C@H](NC(=O)[C@@H]1CCCN1C(=O)CN)C(=O)N[C@@H](C(=O)O)C(C)C)NC(=O)[C@@H]1CCCN1C(=O)CN)C(=O)O
- Activity [1]: No activity
- Antibiotic activity [2]: No activity

Compound: COCC(COC)[C@@H](NC(=O)C(CSSCC(NC(=O)CCC[C@H](N)C(=O)O)C(=O)N[C@@H](C(=O)O)C(COC)COC)NC(=O)CCC[C@H](N)C(=O)O)C(=O)O (stereo partly specified)
- Activity [1]: No activity
- Antibiotic activity [2]: No activity

Compound: N[C@@H](CCCC(=O)N[C@@H](CSSC[C@H](NC(=O)CCC[C@H](N)C(=O)O)C(=O)N[C@H](COCc1ccccc1)C(=O)O)C(=O)N[C@H](COCc1ccccc1)C(=O)O)C(=O)O
- Activity [1]: No activity
- Antibiotic activity [2]: No activity
